ChEMBL document CHEMBL2062487, “Design, synthesis and evaluation of clinafloxacin triazole hybrids as a new type of antibacterial and antifungal agents” (2012)
≈ marks a conversion by molar mass, not a printed value.

Legend:
Staphylococcus aureus [1] = assay: Antibacterial activity against methicillin-resistant Staphylococcus aureus N 315 by two fold broth dilution method; assay type: functional; conditions: N315
How it was run: (§1)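 Twofold broth dilution in 96-well microtest plates following NCCLS guidance. Endpoint is the MIC (µg/mL), the lowest concentration that inhibits growth. Clinafloxacin, chloramphenicol and fluconazole served as positive controls.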

Bacillus subtilis = assay: Antibacterial activity against Bacillus subtilis ATCC 6633 by two fold broth dilution method; assay type: functional
How it was run: (§2)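 MIC was determined by twofold broth dilution in microplates, following NCCLS recommendations. Clinafloxacin, chloramphenicol and fluconazole served as positive controls. Values are given in μg/mL.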

Candida = assay: Antifungal activity against Candida mycoderma by two fold broth dilution method; assay type: functional; how it was run: as §2
[2] = Antibacterial activity against Bacillus proteus by two fold broth dilution method; assay type: functional; how it was run: as §2
Micrococcus luteus [3] = assay: Antibacterial activity against Micrococcus luteus ATCC 4698 by two fold broth dilution method; assay type: functional; conditions: NCTC 2665; how it was run: as §2
Pseudomonas aeruginosa = assay: Antibacterial activity against Pseudomonas aeruginosa by two fold broth dilution method; assay type: functional; how it was run: as §2
Escherichia coli = assay: Antibacterial activity against Escherichia coli JM109 by two fold broth dilution method; assay type: functional; how it was run: as §2
Shigella dysenteriae = assay: Antibacterial activity against Shigella dysenteriae by two fold broth dilution method; assay type: functional; how it was run: as §1
Candida albicans = assay: Antifungal activity against Candida albicans ATCC 76615 by two fold broth dilution method; assay type: functional; how it was run: as §2
Staphylococcus aureus [4] = assay: Antibacterial activity against Staphylococcus aureus ATCC […] by two fold broth dilution method; assay type: functional; how it was run: as §2
Micrococcus luteus [5] = assay: Ratio of chloramphenicol MIC to compound MIC for Micrococcus luteus ATCC 4698; assay type: functional, NCTC 2665
Bacillus = assay: Ratio of clinafloxacin MIC to compound MIC for Bacillus proteus; assay type: functional

SMILES	MIC (Staphylococcus aureus [1])	MIC (Bacillus subtilis)	MIC (Candida)	MIC [2]	MIC (Micrococcus luteus [3])	MIC (Pseudomonas aeruginosa)	MIC (Escherichia coli)	MIC (Shigella dysenteriae)	MIC (Candida albicans)	MIC (Staphylococcus aureus [4])	Ratio (Micrococcus luteus [5])	Ratio (Bacillus)
Fc1ccc(C2(Cn3cncn3)CO2)cc1 (racemic)	128 µg/mL (≈ 584 µM)	8 µg/mL (≈ 36.5 µM)	8 µg/mL (≈ 36.5 µM)	128 µg/mL (≈ 584 µM)	8 µg/mL (≈ 36.5 µM)	128 µg/mL (≈ 584 µM)	128 µg/mL (≈ 584 µM)	64 µg/mL (≈ 292 µM)	64 µg/mL (≈ 292 µM)	256 µg/mL (≈ 1170 µM)	–	–
OC(Cn1cncn1)(Cn1cncn1)c1ccc(F)cc1F [FLUCONAZOLE]	> 512 µg/mL	> 512 µg/mL	0.5 µg/mL (≈ 1.63 µM)	> 512 µg/mL	> 512 µg/mL	> 512 µg/mL	> 512 µg/mL	> 512 µg/mL	0.5 µg/mL (≈ 1.63 µM)	> 512 µg/mL	–	–
Cc1ccc(C2(Cn3cncn3)CO2)cc1 (racemic)	512 µg/mL (≈ 2380 µM)	8 µg/mL (≈ 37.2 µM)	1 µg/mL (≈ 4.65 µM)	256 µg/mL (≈ 1190 µM)	1 µg/mL (≈ 4.65 µM)	256 µg/mL (≈ 1190 µM)	256 µg/mL (≈ 1190 µM)	256 µg/mL (≈ 1190 µM)	256 µg/mL (≈ 1190 µM)	256 µg/mL (≈ 1190 µM)	8	–
Clc1ccc(C2(Cn3cncn3)CO2)cc1 (racemic)	256 µg/mL (≈ 1090 µM)	16 µg/mL (≈ 67.9 µM)	32 µg/mL (≈ 136 µM)	16 µg/mL (≈ 67.9 µM)	32 µg/mL (≈ 136 µM)	32 µg/mL (≈ 136 µM)	32 µg/mL (≈ 136 µM)	32 µg/mL (≈ 136 µM)	32 µg/mL (≈ 136 µM)	64 µg/mL (≈ 272 µM)	–	–
O=C(Cn1cncn1)c1ccc(F)cc1F	> 512 µg/mL	512 µg/mL (≈ 2290 µM)	> 512 µg/mL	512 µg/mL (≈ 2290 µM)	512 µg/mL (≈ 2290 µM)	256 µg/mL (≈ 1150 µM)	32 µg/mL (≈ 143 µM)	512 µg/mL (≈ 2290 µM)	512 µg/mL (≈ 2290 µM)	512 µg/mL (≈ 2290 µM)	–	–
Cc1ccc(C(O)(CNC2CCN(c3c(F)cc4c(=O)c(C(=O)O)cn(C5CC5)c4c3Cl)C2)Cn2cncn2)cc1 (racemic)	0.25 µg/mL (≈ 0.43 µM)	0.5 µg/mL (≈ 0.861 µM)	0.5 µg/mL (≈ 0.861 µM)	0.5 µg/mL (≈ 0.861 µM)	2 µg/mL (≈ 3.44 µM)	0.5 µg/mL (≈ 0.861 µM)	1 µg/mL (≈ 1.72 µM)	0.5 µg/mL (≈ 0.861 µM)	0.5 µg/mL (≈ 0.861 µM)	2 µg/mL (≈ 3.44 µM)	–	–
Clc1ccc(C2(Cn3cncn3)CO2)cc1Cl (racemic)	256 µg/mL (≈ 948 µM)	16 µg/mL (≈ 59.2 µM)	16 µg/mL (≈ 59.2 µM)	32 µg/mL (≈ 118 µM)	16 µg/mL (≈ 59.2 µM)	128 µg/mL (≈ 474 µM)	128 µg/mL (≈ 474 µM)	64 µg/mL (≈ 237 µM)	64 µg/mL (≈ 237 µM)	128 µg/mL (≈ 474 µM)	–	–
NC1CCN(c2c(F)cc3c(=O)c(C(=O)O)cn(C4CC4)c3c2Cl)C1 (configuration not stated) [CLINAFLOXACIN]	1 µg/mL (≈ 2.73 µM)	0.5 µg/mL (≈ 1.37 µM)	> 512 µg/mL	0.5 µg/mL (≈ 1.37 µM)	0.5 µg/mL (≈ 1.37 µM)	0.5 µg/mL (≈ 1.37 µM)	0.5 µg/mL (≈ 1.37 µM)	1 µg/mL (≈ 2.73 µM)	> 512 µg/mL	0.5 µg/mL (≈ 1.37 µM)	–	–
O=C(O)c1cn(C2CC2)c2c(Cl)c(N3CCC(NCC(O)(Cn4cncn4)c4ccc(F)c(F)c4)C3)c(F)cc2c1=O (racemic)	0.5 µg/mL (≈ 0.829 µM)	0.5 µg/mL (≈ 0.829 µM)	0.5 µg/mL (≈ 0.829 µM)	0.5 µg/mL (≈ 0.829 µM)	0.5 µg/mL (≈ 0.829 µM)	0.5 µg/mL (≈ 0.829 µM)	1 µg/mL (≈ 1.66 µM)	0.5 µg/mL (≈ 0.829 µM)	0.5 µg/mL (≈ 0.829 µM)	0.5 µg/mL (≈ 0.829 µM)	–	–
Fc1ccc(C2(Cn3cncn3)CO2)c(F)c1 (racemic)	128 µg/mL (≈ 540 µM)	16 µg/mL (≈ 67.5 µM)	8 µg/mL (≈ 33.7 µM)	32 µg/mL (≈ 135 µM)	32 µg/mL (≈ 135 µM)	16 µg/mL (≈ 67.5 µM)	32 µg/mL (≈ 135 µM)	32 µg/mL (≈ 135 µM)	64 µg/mL (≈ 270 µM)	256 µg/mL (≈ 1080 µM)	–	–
O=C(Cn1cncn1)c1ccc(Cl)cc1Cl	> 512 µg/mL	512 µg/mL (≈ 2000 µM)	> 512 µg/mL	512 µg/mL (≈ 2000 µM)	> 512 µg/mL	256 µg/mL (≈ 1000 µM)	128 µg/mL (≈ 500 µM)	512 µg/mL (≈ 2000 µM)	512 µg/mL (≈ 2000 µM)	> 512 µg/mL	–	–
O=C(O)c1cn(C2CC2)c2c(Cl)c(N3CCC(NCC(O)(Cn4cncn4)c4ccc(Cl)cc4)C3)c(F)cc2c1=O (racemic)	> 512 µg/mL	> 512 µg/mL	> 512 µg/mL	512 µg/mL (≈ 851 µM)	> 512 µg/mL	> 512 µg/mL	32 µg/mL (≈ 53.2 µM)	> 512 µg/mL	> 512 µg/mL	> 512 µg/mL	–	–
O=C(N[C@H](CO)[C@H](O)c1ccc([N+](=O)[O-])cc1)C(Cl)Cl [CHLORAMPHENICOL]	16 µg/mL (≈ 49.5 µM)	32 µg/mL (≈ 99 µM)	> 512 µg/mL	32 µg/mL (≈ 99 µM)	8 µg/mL (≈ 24.8 µM)	32 µg/mL (≈ 99 µM)	32 µg/mL (≈ 99 µM)	32 µg/mL (≈ 99 µM)	> 512 µg/mL	16 µg/mL (≈ 49.5 µM)	–	–
O=C(Cn1cncn1)c1ccc(F)c(F)c1	> 512 µg/mL	512 µg/mL (≈ 2290 µM)	512 µg/mL (≈ 2290 µM)	> 512 µg/mL	512 µg/mL (≈ 2290 µM)	256 µg/mL (≈ 1150 µM)	64 µg/mL (≈ 287 µM)	512 µg/mL (≈ 2290 µM)	> 512 µg/mL	> 512 µg/mL	–	–
O=C(O)c1cn(C2CC2)c2c(Cl)c(N3CCC(NCC(O)(Cn4cncn4)c4ccc(F)cc4)C3)c(F)cc2c1=O (racemic)	2 µg/mL (≈ 3.42 µM)	1 µg/mL (≈ 1.71 µM)	0.5 µg/mL (≈ 0.855 µM)	0.5 µg/mL (≈ 0.855 µM)	0.5 µg/mL (≈ 0.855 µM)	0.5 µg/mL (≈ 0.855 µM)	1 µg/mL (≈ 1.71 µM)	0.5 µg/mL (≈ 0.855 µM)	1 µg/mL (≈ 1.71 µM)	2 µg/mL (≈ 3.42 µM)	–	–
Cc1ccc(C(=O)Cn2cncn2)cc1	> 512 µg/mL	256 µg/mL (≈ 1270 µM)	> 512 µg/mL	> 512 µg/mL	> 512 µg/mL	32 µg/mL (≈ 159 µM)	32 µg/mL (≈ 159 µM)	> 512 µg/mL	> 512 µg/mL	> 512 µg/mL	–	–
O=C(O)c1cn(C2CC2)c2c(Cl)c(N3CCC(NCC(O)(Cn4cncn4)c4ccc(F)cc4F)C3)c(F)cc2c1=O (racemic)	0.25 µg/mL (≈ 0.415 µM)	0.5 µg/mL (≈ 0.829 µM)	0.5 µg/mL (≈ 0.829 µM)	0.25 µg/mL (≈ 0.415 µM)	0.5 µg/mL (≈ 0.829 µM)	0.5 µg/mL (≈ 0.829 µM)	1 µg/mL (≈ 1.66 µM)	0.5 µg/mL (≈ 0.829 µM)	0.5 µg/mL (≈ 0.829 µM)	0.5 µg/mL (≈ 0.829 µM)	–	2
O=C(Cn1cncn1)c1ccc(Cl)cc1	512 µg/mL (≈ 2310 µM)	> 512 µg/mL	> 512 µg/mL	512 µg/mL (≈ 2310 µM)	> 512 µg/mL	512 µg/mL (≈ 2310 µM)	> 512 µg/mL	512 µg/mL (≈ 2310 µM)	512 µg/mL (≈ 2310 µM)	512 µg/mL (≈ 2310 µM)	–	–
O=C(O)c1cn(C2CC2)c2c(Cl)c(N3CCC(NCC(O)(Cn4cncn4)c4ccc(Cl)cc4Cl)C3)c(F)cc2c1=O (racemic)	4 µg/mL (≈ 6.29 µM)	32 µg/mL (≈ 50.3 µM)	0.5 µg/mL (≈ 0.786 µM)	1 µg/mL (≈ 1.57 µM)	0.5 µg/mL (≈ 0.786 µM)	2 µg/mL (≈ 3.15 µM)	4 µg/mL (≈ 6.29 µM)	0.5 µg/mL (≈ 0.786 µM)	4 µg/mL (≈ 6.29 µM)	4 µg/mL (≈ 6.29 µM)	–	–
O=C(Cn1cncn1)c1ccc(Cl)c(Cl)c1	> 512 µg/mL	512 µg/mL (≈ 2000 µM)	512 µg/mL (≈ 2000 µM)	256 µg/mL (≈ 1000 µM)	512 µg/mL (≈ 2000 µM)	128 µg/mL (≈ 500 µM)	32 µg/mL (≈ 125 µM)	512 µg/mL (≈ 2000 µM)	> 512 µg/mL	256 µg/mL (≈ 1000 µM)	–	–
O=C(O)c1cn(C2CC2)c2c(Cl)c(N3CCC(NCC(O)(Cn4cncn4)c4ccc(Cl)c(Cl)c4)C3)c(F)cc2c1=O (racemic)	0.25 µg/mL (≈ 0.393 µM)	32 µg/mL (≈ 50.3 µM)	0.5 µg/mL (≈ 0.786 µM)	0.25 µg/mL (≈ 0.393 µM)	0.5 µg/mL (≈ 0.786 µM)	0.5 µg/mL (≈ 0.786 µM)	4 µg/mL (≈ 6.29 µM)	0.5 µg/mL (≈ 0.786 µM)	2 µg/mL (≈ 3.15 µM)	8 µg/mL (≈ 12.6 µM)	–	–
Clc1ccc(C2(Cn3cncn3)CO2)c(Cl)c1 (racemic)	256 µg/mL (≈ 948 µM)	32 µg/mL (≈ 118 µM)	16 µg/mL (≈ 59.2 µM)	64 µg/mL (≈ 237 µM)	32 µg/mL (≈ 118 µM)	128 µg/mL (≈ 474 µM)	256 µg/mL (≈ 948 µM)	64 µg/mL (≈ 237 µM)	32 µg/mL (≈ 118 µM)	256 µg/mL (≈ 948 µM)	–	–
Fc1ccc(C2(Cn3cncn3)CO2)cc1F (racemic)	256 µg/mL (≈ 1080 µM)	32 µg/mL (≈ 135 µM)	8 µg/mL (≈ 33.7 µM)	64 µg/mL (≈ 270 µM)	8 µg/mL (≈ 33.7 µM)	64 µg/mL (≈ 270 µM)	128 µg/mL (≈ 540 µM)	64 µg/mL (≈ 270 µM)	128 µg/mL (≈ 540 µM)	256 µg/mL (≈ 1080 µM)	–	–
O=C(Cn1cncn1)c1ccc(F)cc1	> 512 µg/mL	> 512 µg/mL	> 512 µg/mL	> 512 µg/mL	> 512 µg/mL	512 µg/mL (≈ 2500 µM)	> 512 µg/mL	> 512 µg/mL	> 512 µg/mL	> 512 µg/mL	–	–
